Experimental findings from ChEMBL document CHEMBL1145466, “Effects of carbapenem exposure on the risk for digestive tract carriage of intensive care unit-endemic carbapenem-resistant Pseudomonas aeruginosa strains in critically ill patients” (2007) are described below.

A value given as a limit tells only on which side of the number the result lay.

Experiment [1] concerns Pseudomonas aeruginosa. Put plainly: Antimicrobial activity against carbapenem-resistant Pseudomonas aeruginosa isolate. It is filed as functional. In short, it runs like this: (§1)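 P. aeruginosa isolates came from rectal and oropharyngeal swabs of ICU patients, plated on MacConkey agar and incubated at 37°C for 48 h. Gram-negative, oxidase-positive bacilli were identified by conventional biochemical tests. Intermediate isolates were scored as resistant. Clonality was checked by PFGE (6 V/cm, 14°C, 23 h, 5–25 s pulses), read by Tenover criteria.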

In experiment [2] the test system is Pseudomonas aeruginosa. Put plainly: Antimicrobial activity against carbapenem-resistant Pseudomonas aeruginosa assessed as percent resistant isolates. It is filed as functional. In short, it runs like this: as §1

A word on the MIC: it is the smallest concentration in the dilution series that meets the test's criterion for growth inhibition. Take `CC(O)[C@H]1C(=O)N2C(C(=O)O)=C(SCCNC=N)C[C@H]12` (single isomer, unassigned) [IMIPENEM ANHYDROUS]: in the experiment with Pseudomonas aeruginosa [1], the MIC is not below 8 µg/mL. The Activity with Pseudomonas aeruginosa [2] is 100%.

Turning to `NCC[C@H](O)C(=O)N[C@@H]1C[C@H](N)[C@@H](O[C@H]2O[C@H](CN)[C@@H](O)[C@H](O)[C@H]2O)[C@H](O)[C@H]1O[C@H]1O[C@H](CO)[C@@H](O)[C@H](N)[C@H]1O` [AMIKACIN], the MIC in the experiment with Pseudomonas aeruginosa [1] was more than 16 µg/mL. For the same molecule, the Activity in the experiment on Pseudomonas aeruginosa [2] worked out at 19%.

Molecule `C[C@H]1[C@H](NC(=O)/C(=N\OC(C)(C)C(=O)O)c2csc(N)n2)C(=O)N1S(=O)(=O)O` [AZTREONAM] yielded an MIC in the experiment on Pseudomonas aeruginosa [1] of more than 8 µg/mL. In addition, the Activity in the experiment with Pseudomonas aeruginosa [2] is recorded as 33%.

`CC(C)(O/N=C(\C(=O)N[C@@H]1C(=O)N2C(C(=O)[O-])=C(C[n+]3ccccc3)CS[C@H]12)c1csc(N)n1)C(=O)O` [CEFTAZIDIME]: the MIC against Pseudomonas aeruginosa [1] is more than 8 µg/mL. In addition, in the experiment with Pseudomonas aeruginosa [2], the Activity is given as 28.5%.

In the case of `O=C(O)c1cn(C2CC2)c2cc(N3CCNCC3)c(F)cc2c1=O` [CIPROFLOXACIN], the MIC in the experiment with Pseudomonas aeruginosa [1] is not below 2 µg/mL. For the same molecule, the Activity in the experiment with Pseudomonas aeruginosa [2] is listed as 59.5%.

As for `C[C@@H](O)[C@H]1C(=O)N2C(C(=O)O)=C(S[C@@H]3CN[C@H](C(=O)N(C)C)C3)[C@H](C)[C@H]12` [MEROPENEM], in the experiment on Pseudomonas aeruginosa [1], the MIC was not below 8 µg/mL. The Activity with Pseudomonas aeruginosa [2] was found to be 59.5%.

`CCN1CCN(C(=O)N[C@@H](C(=O)N[C@@H]2C(=O)N3[C@@H]2SC(C)(C)[C@@H]3C(=O)O)c2ccccc2)C(=O)C1=O` [PIPERACILLIN] returned an MIC against Pseudomonas aeruginosa [1] of more than 64 µg/mL. For the same molecule, the Activity in the experiment with Pseudomonas aeruginosa [2] is recorded as 21%.

Turning to `CC1(C)S[C@@H]2[C@H](NC(=O)[C@H](C(=O)O)c3ccsc3)C(=O)N2[C@H]1C(=O)O` [TICARCILLIN], the MIC against Pseudomonas aeruginosa [1] is more than 64 µg/mL. Further, the Activity with Pseudomonas aeruginosa [2] worked out at 28.5%.

With `NC[C@H]1O[C@H](O[C@H]2[C@H](O)[C@@H](O[C@H]3O[C@H](CO)[C@@H](O)[C@H](N)[C@H]3O)[C@H](N)C[C@@H]2N)[C@H](N)C[C@@H]1O` [TOBRAMYCIN], in the experiment with Pseudomonas aeruginosa [1], the MIC is more than 4 µg/mL. Also, the Activity in the experiment on Pseudomonas aeruginosa [2] is listed as 55%.
